Data as given in article PMC11537069 (Structure (London, England : 1993), 2020).

Legend:
HERC2ZZ = target: T1, HERC2ZZ (Homo sapiens, UniProt O95714); experiment: NMR titration; format: binding; conditions: 0.1 mM 15N-labeled HERC2ZZ, 20 mM Tris pH 6.8, 100 mM NaCl, 298K
T1 sequence (O95714 2702-2755): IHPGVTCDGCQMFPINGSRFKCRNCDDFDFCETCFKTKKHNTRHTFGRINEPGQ
Method in brief: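 Human HERC2ZZ (aa 2702-2755, plus an extra C-terminal Trp) was expressed in BL21(DE3) RIL in minimal medium with 15NH4Cl and 0.05 mM ZnCl2, induced with 0.2 mM IPTG for 20 h at 16 °C. The His8-SUMO tag was removed with Ulp1, followed by size exclusion. Sample also held 2-5 mM DTT and 10% D2O.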

HERC2ZZ D2709A = experiment: NMR titration; format: binding, human; conditions: 15N-labeled D2709A HERC2ZZ, 20 mM Tris pH 6.8, 100 mM NaCl, 298K; Figures 3G, 3H, S9

Molecule | CSPs in HERC2ZZ upon addition of free alanine amino acid (HERC2ZZ; 50-fold excess of alanine, Figure S5) | exchange regime of CSPs in HERC2ZZ on the NMR timescale (HERC2ZZ) | interaction with SUMO1 ligand upon D2709A substitution (NMR titration) (HERC2ZZ D2709A)
C[C@H](N)C(=O)O [alanine, reference compound] | no CSPs | – | –
SUMO1FL: full-length SUMO1 protein | – | intermediate exchange regime | abolished
